Molecules are shown by their SMILES. About 2,800 (0.9%) of roughly 310,000 compounds were called active.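 Rule for the calls: active = B-score of the integrated calcium signal more than 4 SD below the library mean, with starting fluorescence not abnormally high; inactive = the rest.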 What follows is part of a selection rich in actives, with near analogues and random picks from the rest.

25 compounds from PubChem BioAssay AID463111 (Johns Hopkins Ion Channel Center, 2010) can be followed below.

A short description of this assay: enhancers of RGS4 function in calcium signaling – cell-based, HEK293 M3R inducible RGS4, calcium flux, primary screen (AID 463111).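 For B-score: negative B-score means reduced calcium response which marks RGS4 activation or potentiation.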 Conditions: HEK293 M3R/inducible RGS4, carbachol calcium flux Fluo4, at 10 µM; hits give low values. The method, boiled down: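 Material: M3R-expressing HEK293 line, RGS4 induced by doxycycline | Schedule: Overnight RGS4 induction, 30 min dye load 37 °C, 20 min compound RT | Measured by: Fluo4 fluorescence kinetic imaging of calcium | Read-out: Integrated calcium ratio converted to B score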
In the case of `CCC(C)n1c(O)c(/C=N/Nc2nc3c(c(=O)n(C)c(=O)n3C)n2C)c(=O)[nH]c1=S` (stereo not given), the B-score result was “inactive”.
Turning to `COc1ccc(C(=O)C2CCCN(Cc3ccc(C)s3)C2)cc1OC` (stereo not given), the B-score result was “inactive”.
As for `Cc1ccsc1C(=O)C1CCCN(Cc2ccc(O)cc2)C1` (stereo not given), the B-score entry was “inactive”.
Then `CCOc1ccc(C2SCC(=O)Nc3c2c(C)nn3C2CCOC(C)(C)C2)cc1` (stereo not given), with “inactive”.
The value for `Cc1cccc(OP(=O)(Oc2cccc(C)c2)OC(c2ccccc2)C(F)(F)F)c1` (stereo not given) was -7.67 (active); that for `CCCCn1c(=O)c(C(=O)Nc2ccccc2Cl)c(O)c2ccccc21` was “inactive”.
Take `CN1CCN(/N=C/c2c[nH]c3ccccc23)CC1`: the B-score result is “inactive”.
Then `O=C(Cc1ccc(Cl)cc1)NCCN1CCN(C(=O)Cc2ccc(Cl)cc2)CC1`, with “inactive”.
`O=C(Nc1cccc(OC(=O)N2CCCCC2)c1)N1CCOCC1`: the B-score result was “inactive”.
As for `COc1ccc(-c2nn(CCC#N)cc2C(=O)O)cc1`, the B-score entry is “inactive”.
Take `CCCCCn1c(=O)c(C(=O)NCc2ccccc2)c(O)c2ccccc21`: the B-score entry was “inactive”.
Then `O=C1CC(=O)N(Cc2ccccc2)C(=O)N1CCCCCCN1C(=O)CC(=O)N(Cc2ccccc2)C1=O`, with “inactive”.
Take `CCCCCn1c(=O)c(C(=O)Nc2c(C)n(C)n(-c3ccccc3)c2=O)c(O)c2ccccc21`: the B-score was -7.47 (active).
The value for `OC(Cn1c2ccccc2c2ccccc21)C[n+]1ccccc1` (stereo not given) was “inactive”; that for `CCOC(=O)C1(Cc2ccc(Cl)cc2)CCN(C(C)CCn2cccn2)CC1` (stereo not given) was “inactive”; that for `COc1cc(-n2c(=S)[nH]c3ccc(C)cc3c2=O)c(Cl)cc1Cl` was “inactive”.
For `Cc1ccc(CN2CCCC(C(=O)c3ccc4c(c3)OCO4)C2)cc1C` (stereo not given), the B-score is -7.27 (active).
For the compound `CC(c1ccccc1)(c1ccccc1)c1ccncc1`, the B-score entry was “inactive”.
`C=CC12CN(C)[C@@H]3C4CO[C@H](C[C@H]41)[C@]1(C(=O)Nc4ccccc41)[C@@H]32` (stereo not given in full): the B-score is -8.82 (active).
Take `O=C(O)CCn1cc(C=C2C(=O)NC(=S)NC2=O)c(-c2cccc(Br)c2)n1`: the B-score entry is “inactive”.
On to `COc1cccc(CN2CCCC(C(=O)c3ccccc3SC)C2)c1O` (stereo not given), for which the B-score entry is “inactive”.
In the case of `Cc1cccc(-n2c(O)c(/C=N/N3CCOCC3)c(=O)[nH]c2=S)c1`, the B-score result is “inactive”.
On to `CC(C)Oc1cccc(C(=O)C2CCCN(C3CCOCC3)C2)c1` (stereo not given), for which the B-score is -7.9 (active).
Turning to `CCNc1nc2[nH]c(=O)c3c(c2s1)OC(N)=C(C#N)C3c1cccs1` (stereo not given), the B-score entry was “inactive”.
`CCN(CC)P(=O)(Oc1cccc(C)c1)N(CC)CC`: the B-score entry is “inactive”.
